This is a sample that favours compounds with a hit; in the whole collection about 2.5% have one here.
HCV NS3 hel inh – HCV NS3 helicase inhibition. inhibition, % at 10.9 µM. 0.56% of 290,000 active. NS3 helicase DNA unwinding, Cy5 molecular beacon fluorescence;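 active = inhibition above the mean of all tested compounds plus 3 SD, set per campaign, cut at about 35% in these data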;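 also: 0% = DMSO wells and 100% = thioflavine S control wells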
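Control set: DMSO versus 110 µM thioflavine S; Material: NS3 helicase fragment of HCV; Measured by: Cy5 fluorescence at 0 and 60 min, beacon hairpin quenching; Read-out basis: percent inhibition from t60/t0 fluorescence ratio; Times: reaction time 60 min, 25 °C; Repeats: single replicate; Compound dosing: single dose, 10.9 µM nominal final, DMSO 0.8% final.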
SUMO1-SIM PPI – modulators of human SUMO1-mediated protein-protein interactions; P63165; SUMO1 binding to a labelled peptide, TR-FRET, 1 h; inhibition, % at 20 µM; 0.33% of 360,000 active; AID 602429; in the data active = inhibition above about 37%
Target sequence (P63165 whole entry, looked up): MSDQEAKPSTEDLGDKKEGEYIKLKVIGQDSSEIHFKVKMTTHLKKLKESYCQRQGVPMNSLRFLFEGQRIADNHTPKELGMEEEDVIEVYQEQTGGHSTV
MBD2 inh – blocks human MBD2 binding to methylated DNA | inhibition, % at 4.4 µM | 0.31% of 370,000 active | TR-FRET, MBD2 binding to methylated oligonucleotide; in the data active = inhibition above about 13%
Target sequence (Q9UBB5 whole entry, looked up): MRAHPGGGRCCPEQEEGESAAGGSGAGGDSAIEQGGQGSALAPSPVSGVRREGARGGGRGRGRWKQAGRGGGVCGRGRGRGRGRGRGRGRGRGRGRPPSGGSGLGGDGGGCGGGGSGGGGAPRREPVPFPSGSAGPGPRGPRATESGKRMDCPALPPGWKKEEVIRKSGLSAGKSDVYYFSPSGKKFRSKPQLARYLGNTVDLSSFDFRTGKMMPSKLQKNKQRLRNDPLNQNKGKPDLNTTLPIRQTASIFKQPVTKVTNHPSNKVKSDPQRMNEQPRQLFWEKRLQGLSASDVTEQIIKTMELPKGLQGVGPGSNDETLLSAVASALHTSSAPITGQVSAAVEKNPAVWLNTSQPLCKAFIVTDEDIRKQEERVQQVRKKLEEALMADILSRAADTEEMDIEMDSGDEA
UHRF1 MBD2 ctr – blocks human UHRF1 binding to methylated DNA; Q96T88; UHRF1 binding to methylated oligo, TR-FRET; inhibition, % at 4.4 µM; 0.75% of 370,000 active; in the data active = inhibition above about 21%;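 also: UHRF1 SRA domain binding a hemimethylated CpG hairpin DNA probe; 0% = median of test compound wells and 100% = reference inhibitor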
Pemphigus Ab inh – inhibitors of pemphigus antibody binding to human desmoglein-3; AID 588358; DSG3-coupled beads, scFv-anti-DSG3-GFP binding, flow cytometry; stronger effect = lower value; binding (percent of control), % at 10 µM; P32926; 0.48% of 310,000 active;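 active = binding more than 3 SD below its plate's average and above zero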;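 also: hits lower antibody fragment binding to DSG3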
DNMT1 inh – blocks human DNA methyltransferase DNMT1; inhibition (reported as % activation of signal), % at 10 µM; AID 588458; P26358; DNMT1 molecular beacon, Hinp1I cleavage, fluorescence; 0.83% of 360,000 active; in the data active = inhibition above about 50%
DNMT1 interf DR – counter-screen for DNMT1 inhibitors: spectral interference, dose response; AID 602382; IC50, µM; shares compounds with DNMT1 inh; molecular beacon fluorescence; 200 tested, under 10 active; call rule not given here
DNMT1 confirm – DNMT1 inhibition confirmation, single concentration; shares compounds with DNMT1 inh; DNMT1 molecular beacon HinP1I cleavage, fluorescence; inhibition, % at 10 µM; 8% of 2,300 active; AID 602385;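 active = average inhibition of at least 30% in the single-concentration confirmation test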
DNMT1 interf – beacon fluorescence artifact counter-screen. DNMT1 molecular beacon spectral interference counterscreen, fluorescence 485/520. shares compounds with DNMT1 inh. activation (fluorescence interference), % at 10 µM. 1% of 2,300 active;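 active = activation of at least 30% at 10 µM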;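 also: DNMT1 catalytic domain with a HinP1I cleavage step and a FAM/dabcyl DNA beacon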
* marks the source's active call; other numbers are inactive results; . = not tested or not shown.

SMILES	HCV NS3 hel inh	SUMO1-SIM PPI	MBD2 inh	UHRF1 MBD2 ctr	Pemphigus Ab inh	DNMT1 inh	DNMT1 confirm	DNMT1 interf	others
CCOC(=O)C1=C(C)N(C[C@@H]2CC[C@@H](Cc3ccc(-c4ccccc4)cc3)O2)C(=O)NC1c1ccc(SCc2ccco2)c([N+](=O)[O-])c1 (stereo partly drawn)	.	6.2	6.4	4.0	96.9	94.3*	6.2	-4.4
COc1ccc(CCNC(=O)C2CCCN(S(=O)(=O)c3ccccc3)C2)cc1 (stereo not drawn)	-5.2	-2.2	0.3	-0.4	103.6	82.5*	1.6	2.1
COc1ccc(NC(=S)N2CCC(C(=O)c3ccc(C)cc3)CC2)cc1	-14.2	4.6	1.8	0.8	99.0	81.3*	2.0	3.4
Cn1cc(S(=O)(=O)Nc2cccc3ccccc23)c(=O)n(C)c1=O	5.3	-3.4	3.4	1.5	106.4	2.3	.	.
Cc1nc2ccccc2c(=O)n1Cc1ccco1	-3.5	6.6	6.5	2.1	112.0	-4.3	.	.
COc1ccc(CSC(=N)N)cc1[N+](=O)[O-]	4.1	-14.5	1.6	-1.6	104.4	-0.3	.	.
COCCCNC(=O)CSc1ccsc1[N+](=O)[O-]	-2.7	-18.0	-0.8	1.1	96.6	0.2	.	.
O=c1c(Cl)c(N/N=C/c2ccc(Cl)cc2)cnn1-c1ccccc1	0.5	-1.0	-0.7	-1.1	99.2	80.0*	5.0	2.5
NC(=O)CC(NC(=O)c1ccc(Br)cc1)c1ccc(N2CCN(c3ccccn3)CC2)c([N+](=O)[O-])c1 (stereo not drawn)	.	-13.3	0.8	0.1	104.2	-3.3	.	.
COc1ccc(NC(=O)N(C)C[C@@H]2OCc3cn(nn3)CCCC(=O)N([C@@H](C)CO)C[C@H]2C)cc1	.	2.7	.	.	.	62.6*	3.4	2.8
CCn1c2ccccc2c2cc(NC(=O)c3coc(=O)c(Br)c3)ccc21	12.7	-1.8	3.0	3.9	.	50.9*	16.4	7.6
C=CCn1c(SCC(=O)Nc2ccc3c(c2)OCO3)nnc1-c1ccccc1	-1.7	-1.5	-2.8	-3.0	.	52.1*	1.4	5.9
COc1ccc(C(C)=O)c2c(O)cccc12	-4.1	-6.9	0.2	6.9	98.4	-3.9	.	.
CC(C)(C)OC(=O)NCCCCCNC(=O)c1[nH]cnc1C(=O)NC1CCN(C(=O)OC(C)(C)C)CC1	.	-3.5	-1.0	-1.8	104.2	75.7*	8.4	6.7
Cc1ccc(S(=O)(=O)N2CCCc3ccccc32)cc1	.	4.8	3.4	1.6	103.4	2.3	.	.
COc1ccc(-c2nn(-c3ccccc3)cc2/C=C2/SC(=S)N(CCC(=O)O)C2=O)cc1	27.3	11.3	-6.2	-7.7	102.6	75.0*	88.9*	-6.1	DNMT1 interf DR=>99
O=C(N/N=C/c1cc(Br)cc(Br)c1O)c1ccncc1	14.4	.	-1.1	-4.8	.	.	.	.
Cc1ccc(-c2c3c(nc4sc(C(N)=O)c(N)c24)CCCC3)o1	16.2	-3.9	-5.4	-3.5	101.5	-2.6	.	.
O=C(Nc1ccc(S(=O)(=O)Nc2nccs2)cc1)c1nn(-c2ccc(F)cc2)ccc1=O	8.9	4.6	3.6	3.6	92.7	58.7*	10.2	-3.9
Cc1ccc(C(=O)O)cc1-c1ccc(C=C2C(=O)c3ccccc3C2=O)o1	35.8	13.3	3.7	15.4	105.1	72.5*	6.8	-0.3
Cc1cc(NC(=O)COC(=O)C2CC(=O)N(c3ccc(Br)cc3)C2)no1 (stereo not drawn)	-0.6	5.4	2.6	1.4	.	0.2	.	.
COc1ccc(C2C(C(C)=O)=C(C)Nc3ncnn32)cc1 (stereo not drawn)	5.2	-0.8	-3.4	3.4	113.0	1.2	.	.
O=C(Nc1cccc(-c2nc3ccccc3s2)c1)c1cc(=O)c2ccccc2o1	-9.9	3.2	2.8	-2.8	96.7	51.5*	1.2	1.4
CCOC(=O)c1cc(-c2ccc([N+](=O)[O-])cc2)nc2c1c(=O)[nH]c(=O)n2Cc1ccccc1	5.8	18.6	2.3	1.1	.	86.0*	3.0	1.2
CCCCCc1nnc(NC(=O)Cc2cccs2)s1	8.9	3.6	12.8	18.8	.	59.4*	9.8	2.2
SMILES	HCV NS3 hel inh	SUMO1-SIM PPI	MBD2 inh	UHRF1 MBD2 ctr	Pemphigus Ab inh	DNMT1 inh	DNMT1 confirm	DNMT1 interf	others
NC(=S)n1[nH]c(-c2ccc([N+](=O)[O-])cc2)c(N=Nc2ccccc2[N+](=O)[O-])c1=O	17.2	5.4	-1.7	0.5	74.2	84.7*	-2.2	-8.4
CC(=O)NC12CC3CC(C1)CC(C(=O)OCC(=O)c1cc(C)n(C)c1C)(C3)C2	.	0.0	-2.2	-2.0	98.3	51.1*	3.4	2.4
CC(=O)c1ccc(NC(=O)CSc2ccc(-c3ccc4c(c3)OCO4)nn2)cc1	0.3	-1.4	1.4	0.0	98.5	44.7	.	.
COc1ccc(/C(O)=C2/C(=O)C(=O)N(c3ccccn3)C2c2ccc(OC)cc2)cc1 (stereo not drawn)	5.0	-11.3	-3.6	-2.0	102.3	1.5	.	.
C=CCCC(=O)Nc1ccc(COC(=O)N2CCOCC2)cc1	-2.4	-0.1	-5.4	2.2	.	-0.7	.	.
O=C(COC(=O)Cc1ccsc1)NCc1ccccc1	-3.6	4.6	3.2	0.5	94.3	74.0*	2.7	3.6
Cc1nn(-c2ccccc2)c(C)c1/C=N/n1c(-c2ccc(Cl)cc2)n[nH]c1=S	-2.6	-2.4	-0.9	-2.6	94.4	57.4*	1.4	1.6
Cc1ccc(-c2nnn3c2nc(NCCc2ccc(S(N)(=O)=O)cc2)c2ccccc23)cc1	-0.5	-3.9	-2.3	0.7	109.7	88.8*	7.2	-1.6
O=C(COC(=O)CCCOc1ccc(Cl)cc1Cl)NCc1ccc(F)cc1	3.7	-0.3	-3.6	5.4	100.1	1.1	.	.
COc1cccc(NC(=O)CSc2nnc(Cc3cccn3C)n2-c2ccc(F)cc2)c1	3.4	-8.6	-0.9	1.9	100.7	75.5*	3.0	4.7
C=CCn1c(SCC(=O)NC2CCCC2)nc2scc(-c3ccco3)c2c1=O	25.5	2.8	4.6	-3.5	95.3	51.9*	2.4	3.3
Cc1ccc(N2CCN(S(=O)(=O)c3ccc4c(c3)n(C)c(=O)c(=O)n4C)CC2C)cc1 (stereo not drawn)	-0.4	-0.7	3.2	3.8	111.1	49.9	.	.
COC(=O)\C(C(C)=O)=C(/C=C/C=C/C=C/N(C)C)N(C)C	35.7	-2.0	11.4	55.0*	92.7	108.5*	37.1*	19.1	DNMT1 interf DR=>99
CCNS(=O)(=O)c1ccc(CCC(=O)N2CCCC2)cc1	9.5	0.2	-10.0	4.7	96.9	8.4	.	.
Cc1cc2nc(CN(C)C(=O)C3CCC(=O)N(C4CCCC4)C3)[nH]c2cc1C (stereo not drawn)	.	4.3	3.5	2.8	100.0	73.1*	0.4	4.4
Cc1ccc(N=Nc2c(N)nn3c(N)c(C#N)c(C)nc23)cc1	21.2	-23.6	2.1	0.0	94.4	78.8*	12.9	4.5
